Laboratory results from ChEMBL document CHEMBL1134792, “Antimitotic antitumor agents: synthesis, structure-activity relationships, and biological characterization of N-aryl-N'-(2-chloroethyl)ureas as new selective alkylating agents” (J Med Chem, 2001).
Active and inactive are the calls of the source. The calls are words filed in the database; no cut-off is given here.

Experiments:
MDA-MB-231 [1] = assay: Dose required to inhibit cell growth was determined against MDA-MB-231 cell line of human non-hormone dependent breast carcinoma; NA= Not active represents IC50 >400 uM; type: functional, cell-based
Summary of the method: (§1)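 Alamar Blue growth-inhibition assay. Cells ((1–5) × 10³ per well) were preincubated for 24 h, then exposed to increasing drug concentrations for 72 h at 37 °C. Alamar Blue (20%) was added and fluorescence read at ex 485 / em 590 nm. IC50 is the dose inhibiting growth by 50%. Means of ≥3 independent determinations.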

LoVo [2] = assay: Dose required to inhibit cell growth was determined against LoVo cell line of human adenocarcinoma; NA= Not active represents IC50 >400 uM; type: functional, cell-based; summary of the method: as §1
P388 [3] = assay: Dose required to inhibit cell growth was determined against P388D1 cell line of murine lymphocytotic leukemia; NA= Not active represents IC50 >400 uM; type: functional, cell-based; details: Mus musculus; summary of the method: as §1
CHO [4] = assay: Dose required to inhibit cell growth was determined against CHO cell line; type: functional, cell-based; details: Cricetulus griseus
Summary of the method: (§2)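 Alamar Blue growth assay. (1–5) × 10^3 cells per well preincubated 24 h, then exposed to increasing drug concentrations for 72 h at 37 °C. Medium replaced with PBS containing 20% Alamar Blue, fluorescence read at 485/590 nm. IC50 is the dose inhibiting growth by 50%.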

HT-29 = assay: Dose required to inhibit cell growth was determined against HT-29 cell line of human adenocarcinoma; type: functional, cell-based; summary of the method: as §2
K562 = assay: Dose required to inhibit cell growth was determined against K562 cell line of chronic myelogenous leukemia; type: functional, cell-based; details: Homo sapiens; summary of the method: as §2
L1210 = assay: Dose required to inhibit cell growth was determined against L1210 cell line of murine lymphocytotic leukemia; type: functional, cell-based; details: Mus musculus; summary of the method: as §2
MDA-MB-231 [5] = assay: Dose required to inhibit cell growth was determined against MDA-MB-231 cell line of human non-hormone dependent breast carcinoma; type: functional, cell-based; summary of the method: as §2
LoVo [6] = assay: Dose to inhibit cell growth determined against LoVo cell line of human adenocarcinoma; type: functional, cell-based; summary of the method: as §2
P388 [7] = assay: Dose required to inhibit cell growth was determined against P388D1 cell line of murine lymphocytotic leukemia; type: functional, cell-based; details: Mus musculus; summary of the method: as §2
[8] = target: T1, Glutathione reductase, mitochondrial (Homo sapiens) (UniProt P00390); assay: Glutathione reductase activity was measured after incubation with a conc. of 500 uM; type: functional
T1 sequence (whole entry): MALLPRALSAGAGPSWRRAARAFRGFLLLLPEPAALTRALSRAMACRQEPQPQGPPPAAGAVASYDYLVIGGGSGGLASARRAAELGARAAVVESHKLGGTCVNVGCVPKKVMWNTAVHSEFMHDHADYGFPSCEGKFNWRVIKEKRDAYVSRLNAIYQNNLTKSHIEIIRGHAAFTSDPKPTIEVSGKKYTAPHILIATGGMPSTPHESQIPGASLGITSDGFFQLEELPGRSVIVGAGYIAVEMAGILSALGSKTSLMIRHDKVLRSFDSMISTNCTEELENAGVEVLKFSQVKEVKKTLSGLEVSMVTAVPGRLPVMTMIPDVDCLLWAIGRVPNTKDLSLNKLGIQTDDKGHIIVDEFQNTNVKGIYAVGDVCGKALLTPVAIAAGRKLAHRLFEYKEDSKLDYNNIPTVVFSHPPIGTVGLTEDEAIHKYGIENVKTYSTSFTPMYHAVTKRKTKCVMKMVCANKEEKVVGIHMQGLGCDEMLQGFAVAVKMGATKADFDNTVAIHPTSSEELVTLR
Summary of the method: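 Purified glutathione reductase (0.016 U/mL) with 100 µM NADPH, 1 mM EDTA, 1 mg/mL BSA and 500 µM drug (from 2% ethanol solution) in 0.1 M phosphate pH 7.4, preincubated 60 min at 30 °C. GSSG was then added for 60 min at 30 °C. Activity is the […] over 3 min, as % of no-drug control, in triplicate.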

MDA-MB-231 [9] = assay: Beta tubulin alkylation activity in MDA-MB-231 cells; type: functional, Homo sapiens; parameters: concentration or dose not given beside the values
Summary of the method: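 MDA-MB-231 cells (~5 × 10^6), exponentially growing, exposed to 30 μM compound for 24 h at 37 °C. Lysed in Laemmli buffer, run on 10% SDS-PAGE, immunoblotted with anti-β-tubulin (TUB 2.1, 1:500) and peroxidase anti-mouse secondary, ECL detection. Normal and alkylated band densities integrated to give % alkylated β-tubulin. Representative of three experiments.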

[10] = Alkylating activity by using 4-(4-nitrobenzyl)-pyridine(NBP) colorimetric assay
Summary of the method: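 NBP colorimetric assay. Drug at 400 nmol/mL in ethanol was mixed with 10% NBP in ethanol and 50 mM sodium acetate pH 4.3, then heated at 80 °C for 60, 90, 120 or 150 min. Samples were chilled and basified with KOH/ethanol, and A570 was read against a drug-free blank. The alkylation rate (A570/min) is the slope of a linear regression of absorbance vs time. Mean ± SD of ≥3 independent experiments.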

[11] = Glutathione activity was measured after incubation with a conc. of 500 uM
Summary of the method: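 Cell-free thiol assay. GSH 500 µM with 1 mM EDTA and 500 µM drug (from 2% ethanol solution) in 0.1 M phosphate buffer pH 7.4, 60 min at room temperature. DTNB (0.133 mM) was then added and A412 read. Reported as % of no-drug control, in triplicate.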

MDA-MB-231 [12] = assay: DNA damages caused in MDA-MB-231 cells after 2 hr compound exposure to 400 uM concentration; type: functional, Homo sapiens
Summary of the method: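 Growing MDA-MB-231 cells held 2 h at 37 °C in medium with or without 400 μM compound. Cells washed in cold PBS and lysed in Tris/SDS/EDTA/deferoxamine/proteinase K buffer. DNA isolated by salting out, then 3'-end labeled by T4 DNA polymerase nucleotide exchange. Incorporated radioactivity measured by dot filtration, expressed as dCps exchanged/ng DNA. Means ± SD, ≥3 determinations.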

MDA-MB-231 [13] = assay: Dose required to inhibit cell growth was determined against MDA-MB-231 cell line of human non-hormone dependent breast carcinoma; Not active represents IC50 >400 uM; type: functional, cell-based; summary of the method: as §1
CHO [14] = assay: Dose required to inhibit cell growth was determined against CHO cell line; Not active represents IC50 >400 uM; type: functional, cell-based; details: Cricetulus griseus; summary of the method: as §1

Compound	IC50 (CHO [4]) [µM]	IC50 (HT-29) [µM]	IC50 (K562) [µM]	IC50 (L1210) [µM]	IC50 (MDA-MB-231 [5]) [µM]	IC50 (LoVo [6]) [µM]	IC50 (P388 [7]) [µM]	also measured
CCCCCCCCCCCCc1ccc(NC(=O)NCCCl)cc1	–	–	–	–	–	–	–	NA (MDA-MB-231 [1]): inactive; NA (LoVo [2]): inactive; NA (P388 [3]): inactive
CCCCc1ccc(NC(=O)NCCCl)cc1	18	22	10	12	19	10	10	–
Cc1cc(C)c(NC(=O)NCCCl)c(C)c1	–	–	–	–	–	–	–	NA (MDA-MB-231 [1]): inactive; NA (LoVo [2]): inactive; NA (P388 [3]): inactive
CC(C)c1ccc(NC(=O)NCCCl)cc1	3.2	5	1.3	1.2	2.5	1	2.1	Activity [8]: 100%; Activity (MDA-MB-231 [9]): 65%; Activity [10]: 3 A570 min-1; Activity [11]: 100%
CCC(C)c1ccc(NC(=O)NCCCl)cc1 (stereo unspecified)	4	3.6	1.3	1.3	3.1	2.2	2.4	Activity [8]: 100%; Activity (MDA-MB-231 [9]): 76%; Activity [10]: 3.1 A570 min-1; Activity [11]: 100%
O=C(NCCCl)Nc1ccc(Cl)cc1	19	14	9.1	9.6	31	23	11	–
CCCCCCc1ccc(NC(=O)NCCCl)cc1	15	12	7.1	5	15	6.1	8.2	Activity [8]: 99%; Activity (MDA-MB-231 [9]): 34%; DNA damage (MDA-MB-231 [12]): 2.32 10e7 exchanged dCps (ng of DNA); Activity [10]: 3.1 A570 min-1; Activity [11]: 100%
CC(Cl)CNC(=O)Nc1ccc(C(C)(C)C)cc1 (stereo unspecified)	52	21	23	6	52	–	–	–
Cc1ccc(NC(=O)NCCCl)cc1C	8.7	5.4	3.5	3.8	7.2	3.5	4.2	–
CC(C)(C)c1ccc(NC(=O)NCCCl)cc1	6.3	9.1	3.5	3	6.2	4.1	5.2	Activity [8]: 100%; Activity (MDA-MB-231 [9]): 44%; DNA damage (MDA-MB-231 [12]): 2.22 10e7 exchanged dCps (ng of DNA); Activity [10]: 3.1 A570 min-1; Activity [11]: 100%
CCc1ccc(NC(=O)NCCCl)cc1	6.4	6.4	2.5	2.7	5	3.2	5.2	–
CCCNC(=O)Nc1ccc(C(C)(C)C)cc1	132	35	30	5.4	131	–	–	–
CC(C)Cc1ccc(NC(=O)NCCCl)cc1	23	21	11	11	24	–	–	–
Cc1cc(C)cc(NC(=O)NCCCl)c1	24.7	20	10	8.8	20	8.8	8.6	–
O=C(NCCCl)Nc1cccc2ccccc12	106	–	107	118	150	150	130	–
CCCNC(=O)Nc1ccc(C(C)C)cc1	133	76	52	14	–	–	–	NA (MDA-MB-231 [13]): inactive
CCCc1ccc(NC(=O)NCCCl)cc1	19	23	8.2	9	18	10	11	–

Compound	IC50 (CHO [4]) [µM]	IC50 (HT-29) [µM]	IC50 (K562) [µM]	IC50 (L1210) [µM]	IC50 (MDA-MB-231 [5]) [µM]	IC50 (LoVo [6]) [µM]	IC50 (P388 [7]) [µM]	also measured
O=C(NCCCl)Nc1ccc(Br)cc1	10	9	4.6	8.1	10	11	10	–
Cc1cccc(NC(=O)NCCCl)c1C	–	–	–	–	–	–	–	NA (MDA-MB-231 [1]): inactive; NA (LoVo [2]): inactive; NA (P388 [3]): inactive
CCNC(=O)Nc1ccc(C(C)CC)cc1 (stereo unspecified)	–	132	101	43	–	–	–	NA (CHO [14]): inactive; NA (MDA-MB-231 [13]): inactive
CC(C)(C)Cc1ccc(NC(=O)NCCCl)cc1	35	36	21	19	34	–	–	–
O=C(NCCCl)Nc1ccc(C2CCCCC2)cc1	23	38	18	16	44	22	22	–
CCCNC(=O)Nc1ccc(C(C)CC)cc1 (stereo unspecified)	–	133	106	30	–	–	–	NA (CHO [14]): inactive; NA (MDA-MB-231 [13]): inactive
O=c1[nH]c2ccccc2c(=O)n1CCCl	–	–	–	–	–	–	–	NA (MDA-MB-231 [1]): inactive; NA (LoVo [2]): inactive; NA (P388 [3]): inactive
CC(C)CCc1ccc(NC(=O)NCCCl)cc1	19	33	15	14	32	–	–	–
CCCCCCCCCCc1ccc(NC(=O)NCCCl)cc1	–	–	–	–	–	–	–	NA (MDA-MB-231 [1]): inactive; NA (LoVo [2]): inactive; NA (P388 [3]): inactive
Cc1cccc(NC(=O)NCCCl)c1	–	–	–	–	60	60	75	–
CCCCCCCc1ccc(NC(=O)NCCCl)cc1	22	25	16	13	30	15	18	–
O=C(NCCCl)Nc1cccc(I)c1	35	24	17	27	27	36	34	–
Cc1ccccc1NC(=O)NCCCl	–	–	–	–	–	–	–	NA (MDA-MB-231 [1]): inactive; NA (LoVo [2]): inactive; NA (P388 [3]): inactive
CCCCCCCCc1ccc(NC(=O)NCCCl)cc1	–	–	–	–	33	29	32	–
Cc1cccc(C)c1NC(=O)NCCCl	–	–	–	–	–	–	–	NA (MDA-MB-231 [1]): inactive; NA (LoVo [2]): inactive; NA (P388 [3]): inactive
Cc1ccc(NC(=O)NCCCl)cc1	26	23	16	16	25	20	30	–
